Experimental data published in ChEMBL document CHEMBL2203287, “Synthesis and biological evaluation of novel heterocyclic derivatives of combretastatin A-4” (Bioorg Med Chem Lett, 2012).
Active and inactive are the calls of the source. The calls are words filed in the database; no cut-off is given here.

Assays:
HaCaT [1] = test: Induction of morphological changes in human HaCaT cells assessed as loss of radial distribution of structured microtubules at 10 '-6 M by confocal microscopy; format: functional, cell-based
Outline: (§1)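 Cells were fixed and immunostained for beta-tubulin with a monoclonal antibody, then detected with goat anti-mouse FITC secondary. Confocal optical sections were taken at ×63 objective magnification. Vehicle-treated controls were imaged in parallel.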

HaCaT [2] = test: Induction of morphological changes in human HaCaT cells assessed as cell detachment at 10 '-6 M by confocal microscopy; format: functional, cell-based; outline: as §1
[3] = Induction of morphological changes in human SKv-a cells assessed as loss of radial distribution of structured microtubules at 10 '-6 M by confocal microscopy; format: functional, cell-based; outline: as §1
HaCaT [4] = test: Induction of morphological changes in human HaCaT cells assessed as cell rounding at 10 '-6 M by confocal microscopy; format: functional, cell-based; outline: as §1
SKv-a [5] = test: Induction of morphological changes in human SKv-a cells assessed as cell detachment at 10 '-6 M by confocal microscopy; format: functional, cell-based; outline: as §1
SKv-a [6] = test: Induction of morphological changes in human SKv-a cells assessed as cell rounding at 10 '-6 M by confocal microscopy; format: functional, cell-based; outline: as §1
HaCaT [7] = test: Induction of microtubule depolymerization in human HaCaT cells at 10 '-6 M by confocal microscopy; format: cell-based
SKv-a [8] = test: Induction of microtubule depolymerization in human SKv-a cells at 10 '-6 M by confocal microscopy; format: cell-based
HaCaT [9] = test: Antiproliferative activity against human HaCaT cells assessed as cell viability by MTT assay; format: functional, cell-based
Outline: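 MTT read-out of metabolic activity, taken as the number of viable cells remaining after 72 h continuous exposure of cultured keratinocytes.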

[10] = Inhibition of sheep brain tubulin assembly compound incubated for 10 mins at 37 degC followed by 5 mins incubation at 0 degC by turbidimetry; design: species or system Ovis aries
SKv-a [11] = test: Mitotic arrest in human SKv-a cells at 5 uM after 24 hrs using propidium iodide by flow cytometry; format: functional, cell-based
Outline: (§2)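 Exponentially growing cells given 5×10^-6 M for 24 h, with 0.5% DMSO vehicle control. Cells detached with gentle Accutase, then stained in suspension with propidium iodide 0.05 mg/mL in citrate buffer with Nonidet P40 for 1 h at 4 °C. FACS on 20,000 cells for G1/S/G2/M distribution; run in triplicate.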

HaCaT [12] = test: Mitotic arrest in human HaCaT cells at 5 uM after 24 hrs using propidium iodide by flow cytometry; format: functional, cell-based; outline: as §2
Ovis aries = species: Ovis aries; test: Inhibition of sheep brain tubulin assembly at 32 uM incubated for 10 mins at 37 degC followed by 5 mins incubation at 0 degC by turbidimetry

## COc1cc2c(c(OC)c1OC)-c1ccc(OC)c(=O)cc1[C@@H](NC(C)=O)CC2 [COLCHICINE]
HaCaT [1]
  Activity: Active
HaCaT [2]
  Activity: Active
[3]
  Activity: Active
HaCaT [4]
  Activity: Active
SKv-a [5]
  Activity: Active
SKv-a [6]
  Activity: Active
HaCaT [7]
  Activity: Active
SKv-a [8]
  Activity: Active
HaCaT [9]
  IC50: 12 nM

## COc1cc(/C=C\c2cc3ccccc3o2)cc(OC)c1OC
[10]
  IC50: 9600 nM

## COc1cc(/C=C\c2cc3ccccc3s2)cc(OC)c1OC
SKv-a [11]
  Activity: Active
HaCaT [12]
  Activity: Active
HaCaT [1]
  Activity: Active
HaCaT [2]
  Activity: Active
[3]
  Activity: Active
HaCaT [4]
  Activity: Active
SKv-a [5]
  Activity: Active
SKv-a [6]
  Activity: Active
HaCaT [7]
  Activity: Active
SKv-a [8]
  Activity: Active
HaCaT [9]
  IC50: 16 nM
[10]
  IC50: 2600 nM

## COc1ccc(/C=C\c2cc(OC)c(OC)c(OC)c2)cc1O [COMBRETASTATIN A4]
HaCaT [7]
  Activity: Active
SKv-a [8]
  Activity: Active
HaCaT [9]
  IC50: 1 nM

## COc1cc([C@@H]2c3cc4c(cc3C[C@H]3COC(=O)[C@@H]32)OCO4)cc(OC)c1OC [DESOXYPODOPHYLLOTOXIN]
[10]
  IC50: 1700 nM

## COc1cc(/C=C/c2cc3ccccc3o2)cc(OC)c1OC
Ovis aries
  inhibition: 23%

## COc1cc(/C=C\c2cc3ccccc3[nH]2)cc(OC)c1OC
[10]
  IC50: 21000 nM

## COc1cc(/C=C/c2cc3ccccc3s2)cc(OC)c1OC
SKv-a [11]
  Activity: Active
HaCaT [12]
  Activity: Active
HaCaT [7]
  Activity: Active
SKv-a [8]
  Activity: Active
[10]
  IC50: 8400 nM
